{"data": "Assay results pooled from the literature", "read-out": "cell growth or viability", "note": "Compare with care: the assays were run in different laboratories."}
{"SMILES": "CCn1c2ccccc2c2cc(C3CC(c4cc5ccccc5oc4=O)=NN3C(N)=O)ccc21 (stereo not drawn)", "cell line": "NRK-52E", "assay": "MTT", "setting": "24 h", "IC50 [µM]": 28.4}
{"SMILES": "CC(C)[C@H](N)C(=O)N1CCC[C@H]1B(O)O", "cell line": "MOLM-13", "assay": "ATP luminescence", "setting": "48 h", "IC50 [µM]": 0.12}
{"SMILES": "Oc1ccc(C(c2c[nH]c3ccccc23)c2c[nH]c3ccccc23)cc1", "cell line": "KG-1", "setting": "48 h", "IC50 [µM]": "> 20"}
{"SMILES": "CCn1c2ccccc2c2cc(C3CC(c4cc5c(ccc6ccccc65)oc4=O)=NN3C(C)=O)ccc21 (stereo not drawn)", "cell line": "NRK-52E", "assay": "MTT", "setting": "24 h", "IC50 [µM]": 81.3}
{"SMILES": "Cn1cc(C(c2ccc(C(=O)O)cc2)c2cn(C)c3ccccc23)c2ccccc21", "cell line": "KG-1", "setting": "48 h", "IC50 [µM]": "> 20"}
{"SMILES": "Nc1ncc(-c2cnn(C3CCNCC3)c2)cc1-c1nnc(CC2CC2)o1", "cell line": "MOLM-13", "assay": "trypan blue", "setting": "72 h", "IC50 [µM]": 0.184}
{"SMILES": "CCn1c2ccccc2c2cc(C3CC(c4cc5c(ccc6ccccc65)oc4=O)=NN3c3ccc(C)cc3)ccc21 (stereo not drawn)", "cell line": "NRK-52E", "assay": "MTT", "setting": "24 h", "IC50 [µM]": 79.9}
{"SMILES": "CCCON(Cc1ccc(C(=O)NO)cc1)C(=O)Nc1ccc(N(C)C)cc1", "cell line": "MOLM-13", "assay": "ATP luminescence", "setting": "72 h", "IC50 [µM]": 7.19}
{"SMILES": "CCn1c2ccccc2c2cc(C3CC(c4cc5c(ccc6ccccc65)oc4=O)=NN3c3cccc(Cl)c3)ccc21 (stereo not drawn)", "cell line": "NRK-52E", "assay": "MTT", "setting": "24 h", "IC50 [µM]": 57.1}
{"SMILES": "CC1=C(O)C(=O)C=C2C1=CC=C1[C@@]2(C)CC[C@@]2(C)[C@@H]3C[C@](C)(C(=O)OCCCCO)CC[C@]3(C)CC[C@]12C", "cell line": "Bel-7402", "assay": "MTT", "setting": "48 h", "IC50 [µM]": 0.63}
{"SMILES": "Cc1[nH]c(/C=C2\\C(=O)Nc3ccc(S(=O)(=O)N(C)c4cccc(Cl)c4)cc32)c(C)c1C(=O)N1CCN(C)CC1", "cell line": "Rh18", "setting": "72 h", "IC50 [µM]": 4.07}
{"SMILES": "CC(C)C[C@H](NC(=O)[C@H](Cc1ccccc1)NC(=O)c1cnccn1)B(O)O", "cell line": "NCI-H1573", "assay": "ATP luminescence", "IC50 [µM]": 0.029}
{"SMILES": "O=C(O)c1ccc(C(c2c[nH]c3ccccc23)c2c[nH]c3ccccc23)cc1", "cell line": "KG-1", "setting": "48 h", "IC50 [µM]": "> 20"}
{"SMILES": "CCn1c2ccccc2c2cc(C3CC(c4cc5ccccc5oc4=O)=NN3c3ccc(C)cc3)ccc21 (stereo not drawn)", "cell line": "NRK-52E", "assay": "MTT", "setting": "24 h", "IC50 [µM]": 83.2}
{"SMILES": "O=C(O)C(c1c[nH]c2ccccc12)c1c[nH]c2ccccc12", "cell line": "KG-1", "setting": "48 h", "IC50 [µM]": "> 20"}
{"SMILES": "N[C@@H](CC(=O)N1CCN(C(c2ccc(F)cc2)c2ccc(F)cc2)CC1)C(=O)N1Cc2ccccc2C1", "cell line": "KG-1", "assay": "ATP luminescence", "setting": "48 h", "IC50 [µM]": 9.31}
{"SMILES": "CC1=C(O)C(=O)C=C2C1=CC=C1[C@@]2(C)CC[C@@]2(C)[C@@H]3C[C@](C)(C(=O)OCCCBr)CC[C@]3(C)CC[C@]12C", "cell line": "Bel-7402", "assay": "MTT", "setting": "48 h", "IC50 [µM]": 0.72}
{"SMILES": "CCn1c2ccccc2c2cc(/C=C/C(=O)c3cc4c(ccc5ccccc54)oc3=O)ccc21", "cell line": "NRK-52E", "assay": "MTT", "setting": "24 h", "IC50 [µM]": 82.7}
{"SMILES": "CC1=C(O)C(=O)C=C2C1=CC=C1[C@@]2(C)CC[C@@]2(C)[C@@H]3C[C@](C)(C(=O)OCCCOc4ccccc4)CC[C@]3(C)CC[C@]12C", "cell line": "Bel-7402", "assay": "MTT", "setting": "48 h", "IC50 [µM]": 1.33}
{"SMILES": "FC(F)(F)c1ccc(C(c2c[nH]c3ccccc23)c2c[nH]c3ccccc23)cc1", "cell line": "KG-1", "setting": "48 h", "IC50 [µM]": 15}
{"SMILES": "COC(=O)N[C@@H](C)CNc1nccc(-c2cn(C(C)C)nc2-c2cc(Cl)cc(NS(C)(=O)=O)c2F)n1", "cell line": "Malme-3M", "IC50 [µM]": 0.0039}
{"SMILES": "COc1cc2nccc(Oc3ccc(NC(=O)C4(C(=O)Nc5ccc(F)cc5)CC4)cc3)c2cc1OC", "cell line": "Rh18", "setting": "72 h", "IC50 [µM]": 5.75}
{"SMILES": "CC1=C(O)C(=O)C=C2C1=CC=C1[C@@]2(C)CC[C@@]2(C)[C@@H]3C[C@](C)(C(=O)OCCO)CC[C@]3(C)CC[C@]12C", "cell line": "Bel-7402", "assay": "MTT", "setting": "48 h", "IC50 [µM]": 0.68}
{"SMILES": "COc1cc(Nc2nccc(-c3cnn4nc(OC)ccc34)n2)cc(C(F)(F)F)c1", "cell line": "NCI-H1573", "assay": "ATP luminescence", "IC50 [µM]": 0.63}
{"SMILES": "C[C@@H](Oc1cc(-c2cnn(C3CCNCC3)c2)cnc1N)c1c(Cl)ccc(F)c1Cl", "cell line": "Rh18", "setting": "72 h", "IC50 [µM]": 0.55}
{"SMILES": "CCn1c2ccccc2c2cc(/C=C/C(=O)c3cc4ccccc4oc3=O)ccc21", "cell line": "NRK-52E", "assay": "MTT", "setting": "24 h", "IC50 [µM]": 94.6}
{"SMILES": "CC1=C(O)C(=O)C=C2C1=CC=C1[C@@]2(C)CC[C@@]2(C)[C@@H]3C[C@](C)(C(=O)OCCCCCCCO)CC[C@]3(C)CC[C@]12C", "cell line": "Bel-7402", "assay": "MTT", "setting": "48 h", "IC50 [µM]": 0.74}
{"SMILES": "CCn1c2ccccc2c2cc(C3CC(c4cc5cccc(OC)c5oc4=O)=NN3c3ccc(C)cc3)ccc21 (stereo not drawn)", "cell line": "NRK-52E", "assay": "MTT", "setting": "24 h", "IC50 [µM]": 52}
{"SMILES": "Cn1cc(C(c2ccc(/C=C/C(=O)O)s2)c2cn(C)c3ccccc23)c2ccccc21", "cell line": "KG-1", "setting": "48 h", "IC50 [µM]": "> 20"}
{"SMILES": "CC1=C(O)C(=O)C=C2C1=CC=C1[C@@]2(C)CC[C@@]2(C)[C@@H]3C[C@](C)(C(=O)OCCCCCCO)CC[C@]3(C)CC[C@]12C", "cell line": "Bel-7402", "assay": "MTT", "setting": "48 h", "IC50 [µM]": 1.22}
